According to ChEMBL document CHEMBL3862007, “Synthesis and antimicrobial activity of small cationic amphipathic aminobenzamide marine natural product mimics and evaluation of relevance against clinical isolates including ESBL-CARBA producing multi-resistant bacteria” (Bioorg Med Chem, 2016):

What was measured:
Bacillus subtilis [1] = test: Antibacterial activity against Bacillus subtilis 168 ATCC 23857 after 48 hrs by microdilution method; format: functional; settings: subsp. subtilis str. 168 ATCC 23857, 48 h
[2] = Aqueous solubility of the compound; format: physicochemical; settings: buffer
Staphylococcus aureus [3] = test: Antibacterial activity against Staphylococcus aureus ATCC 9144 after 48 hrs by microdilution method; format: functional; settings: ATCC 9144, 48 h
[4] = Hemolytic activity in human RBC after 1 hr; format: ADME, cell-based; settings: Erythrocyte
Pseudomonas aeruginosa [5] = test: Antibacterial activity against Pseudomonas aeruginosa PAO1 DSM 19880 (ATCC 15692) after 48 hrs by microdilution method; format: functional
Escherichia coli [6] = test: Antibacterial activity against Escherichia coli ATCC 25922 after 48 hrs by microdilution method; format: functional; settings: ATCC 25922, 48 h
[7] = test system: Corynebacterium glutamicum; test: Antibacterial activity against Corynebacterium glutamicum ATCC 13032 after 48 hrs by microdilution method; format: functional; settings: ATCC 13032, 48 h
[8] = Selectivity index, ratio of hemolytic EC50 for human RBC to MIC for Staphylococcus aureus ATCC 9144
[9] = Antibacterial activity against methicillin-resistant Staphylococcus epidermidis RP62A CCUG 31568 (ATCC 35984) after 48 hrs by microdilution method; format: functional
Outline: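 Broth microdilution MIC against the reference-strain panel. Compounds were supplied as HCl salts for aqueous solubility in the test medium. Precipitation in the test buffer is flagged at higher concentrations.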

Bacillus subtilis [10] = test: Membranolytic activity in Bacillus subtilis 168 ATCC 23857 carrying pCSS962 plasmid measured every second for 30 secs by luciferase reporter assay; format: functional; settings: subsp. subtilis str. 168 ATCC 23857
Outline: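 B. subtilis 168 carrying pCSS962 (luciferase-expressing) was added as a suspension already containing D-luciferin, with luminescence read in real time up to 120 s. Water served as the untreated control. Chlorhexidine was added to all samples at 30 s as a membranolytic control. Fold induction is the peak sample luminescence over the water-control maximum after chlorhexidine, from two independent experiments.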

Enterococcus sp. = test: Antibacterial activity against Enterococcus sp. clinical isolate after 24 hrs by microdilution method; format: functional
Klebsiella pneumoniae = test: Antibacterial activity against Klebsiella pneumoniae clinical isolate after 24 hrs by microdilution method; format: functional
Escherichia coli [11] = test: Antibacterial activity against Escherichia coli clinical isolate after 24 hrs by microdilution method; format: functional
Pseudomonas aeruginosa [12] = test: Antibacterial activity against Pseudomonas aeruginosa clinical isolate after 24 hrs by microdilution method; format: functional
Staphylococcus aureus [13] = test: Antibacterial activity against Staphylococcus aureus clinical isolate after 24 hrs by microdilution method; format: functional

| Structure (SMILES) | MIC (Bacillus subtilis [1]) | solubility [2] | MIC (Staphylococcus aureus [3]) | EC50 [4] | MIC (Pseudomonas aeruginosa [5]) | MIC (Escherichia coli [6]) | MIC [7] | Selectivity Index [8] | MIC [9] | Activity (Bacillus subtilis [10]) | MIC (Enterococcus sp.) | MIC (Klebsiella pneumoniae) | MIC (Escherichia coli [11]) | MIC (Pseudomonas aeruginosa [12]) | MIC (Staphylococcus aureus [13]) |
| --- | --- | --- | --- | --- | --- | --- | --- | --- | --- | --- | --- | --- | --- | --- | --- |
| CC(C)(C)c1cc(C(=O)NCc2ccc(C(=O)NCCNC(=N)N)cc2)cc(C(C)(C)C)c1.Cl | 8 µg/mL | Insoluble | 8 µg/mL | 52 µg/mL | 16 µg/mL | 16 µg/mL | 2 µg/mL | 6.5 | 8 µg/mL |  |  |  |  |  |  |
| CC(C)(C)c1cc(C(=O)Nc2ccccc2C(=O)NCCCN)cc(C(C)(C)C)c1.Cl | 4 µg/mL |  | 8 µg/mL | 23 µg/mL | 32 µg/mL | 16 µg/mL | 4 µg/mL | 2.9 | 8 µg/mL | Dose-dependent effect |  |  |  |  |  |
| CC(C)(C)c1cc(NC(=O)c2ccc(C(=O)NCCN)cc2)cc(C(C)(C)C)c1.Cl | 4 µg/mL |  | 8 µg/mL | 21 µg/mL | 16 µg/mL | 8 µg/mL | 8 µg/mL | 2.6 | 8 µg/mL |  |  |  |  |  |  |
| CN(C)CCOC(=O)c1ccc(NC(=O)c2cc(C(C)(C)C)cc(C(C)(C)C)c2)cc1.Cl | 4 µg/mL |  | 8 µg/mL | 28 µg/mL | > 128 µg/mL | > 128 µg/mL | 4 µg/mL | 3.5 | 8 µg/mL |  |  |  |  |  |  |
| CC(C)(C)c1cc(C(=O)Nc2ccccc2C(=O)NCCCNC(=N)N)cc(C(C)(C)C)c1.Cl | 2 µg/mL |  | 4 µg/mL | 39 µg/mL | 32 µg/mL | 8 µg/mL | 1 µg/mL | 9.8 | 2 µg/mL |  |  |  |  |  |  |
| CN(C)CCNC(=O)c1ccc(NC(=O)c2cc(C(C)(C)C)cc(C(C)(C)C)c2)cc1.Cl | 8 µg/mL |  | 16 µg/mL | > 16 µg/mL | > 128 µg/mL | 32 µg/mL | 4 µg/mL | > 1 | 8 µg/mL |  |  |  |  |  |  |
| CC(C)(C)c1cc(C(=O)Nc2cc3ccccc3cc2C(=O)NCCN)cc(C(C)(C)C)c1.Cl | 4 µg/mL |  | 2 µg/mL | 23 µg/mL | > 128 µg/mL | 8 µg/mL | 2 µg/mL | 11.5 | 8 µg/mL |  | 2 µg/mL | 64 µg/mL | 8 µg/mL | > 64 µg/mL | 2 µg/mL |
| CC(C)(C)c1cc(NC(=O)c2ccc(C(=O)NCCCN)cc2)cc(C(C)(C)C)c1.Cl | 8 µg/mL |  | 8 µg/mL | 28 µg/mL | 16 µg/mL | 8 µg/mL | 4 µg/mL | 3.5 | 8 µg/mL |  |  |  |  |  |  |
| CN(C(=O)c1cc(C(C)(C)C)cc(C(C)(C)C)c1)c1ccc(C(=O)NCCCN)cc1.Cl | 128 µg/mL |  | > 128 µg/mL | 172 µg/mL | > 128 µg/mL | > 128 µg/mL | 64 µg/mL | < 1.3 | > 128 µg/mL |  |  |  |  |  |  |
| CC(C)(C)c1cc(C(=O)Nc2cccc(C(=O)NCCCNC(=N)N)c2)cc(C(C)(C)C)c1.Cl | 4 µg/mL |  | 4 µg/mL | 59 µg/mL | 16 µg/mL | 8 µg/mL | 4 µg/mL | 14.8 | 8 µg/mL | Dose-dependent effect |  |  |  |  |  |
| CC(C)(C)c1cc(C(=O)Nc2ccccc2C(=O)NCCN)cc(C(C)(C)C)c1.Cl | 4 µg/mL |  | 8 µg/mL | 29 µg/mL | 64 µg/mL | 16 µg/mL | 4 µg/mL | 3.6 | 8 µg/mL |  | 8 µg/mL | 32 µg/mL | 16 µg/mL | > 64 µg/mL | 8 µg/mL |
| CN(C(=O)c1cc(C(C)(C)C)cc(C(C)(C)C)c1)c1ccc(C(=O)NCCNC(=N)N)cc1.Cl | 16 µg/mL |  | 16 µg/mL | 243 µg/mL | 128 µg/mL | 128 µg/mL | 4 µg/mL | 15.2 | 16 µg/mL |  |  |  |  |  |  |
| CC(C)(C)c1cc(C(=O)Nc2cccc(C(=O)NCCCN)c2)cc(C(C)(C)C)c1.Cl | 8 µg/mL |  | 8 µg/mL | 32 µg/mL | 16 µg/mL | 16 µg/mL | 4 µg/mL | 4 | 8 µg/mL |  |  |  |  |  |  |
| CC(C)(C)c1cc(C(=O)Nc2cc3ccccc3cc2C(=O)NCCNC(=N)N)cc(C(C)(C)C)c1.Cl | 1 µg/mL |  | 2 µg/mL | > 16 µg/mL | 64 µg/mL | 16 µg/mL | 1 µg/mL | > 8 | 2 µg/mL |  | 8 µg/mL | 32 µg/mL | 16 µg/mL | > 64 µg/mL | 4 µg/mL |
| CC(C)(C)c1cc(NC(=O)c2ccc(C(=O)NCCCNC(=N)N)cc2)cc(C(C)(C)C)c1.Cl | 4 µg/mL |  | 4 µg/mL | 42 µg/mL | 8 µg/mL | 8 µg/mL | 2 µg/mL | 10.5 | 8 µg/mL |  | 8 µg/mL | 16 µg/mL | 8 µg/mL | 8 µg/mL | 4 µg/mL |
| CC(C)(C)c1cc(C(=O)Nc2ccc(C(=O)NCCCNC(=N)N)cc2)cc(C(C)(C)C)c1.Cl | 4 µg/mL |  | 4 µg/mL | 62 µg/mL | 16 µg/mL | 8 µg/mL | 2 µg/mL | 15.5 | 4 µg/mL |  |  |  |  |  |  |
| CC(C)(C)c1cc(C(=O)Nc2ccc(C(=O)NCCN)cc2)cc(C(C)(C)C)c1.Cl | 4 µg/mL |  | 8 µg/mL | 28 µg/mL | 16 µg/mL | 8 µg/mL | 4 µg/mL | 3.5 | 8 µg/mL |  | 16 µg/mL | 16 µg/mL | 8 µg/mL | 16 µg/mL | 8 µg/mL |
| CN(C(=O)c1cc(C(C)(C)C)cc(C(C)(C)C)c1)c1ccc(C(=O)NCCN)cc1 |  |  |  |  |  |  |  | 0.3 |  |  |  |  |  |  |  |
| CC(C)(C)c1cc(C(=O)Nc2ccc(C(=O)NCCNC(=N)N)cc2)cc(C(C)(C)C)c1.Cl | 4 µg/mL |  | 4 µg/mL | 38 µg/mL | 16 µg/mL | 8 µg/mL | 2 µg/mL | 9.5 | 4 µg/mL | Dose-dependent effect | 8 µg/mL | 16 µg/mL | 8 µg/mL | > 64 µg/mL | 4 µg/mL |
| CC(C)(C)c1cc(C(=O)Nc2cccc(C(=O)NCCN)c2)cc(C(C)(C)C)c1.Cl | 8 µg/mL |  | 16 µg/mL | 39 µg/mL | 16 µg/mL | 16 µg/mL | 8 µg/mL | 2.4 | 8 µg/mL |  |  |  |  |  |  |
| CC(C)(C)c1cc(NC(=O)c2ccc(C(=O)NCCNC(=N)N)cc2)cc(C(C)(C)C)c1.Cl | 4 µg/mL |  | 4 µg/mL | 44 µg/mL | 16 µg/mL | 8 µg/mL | 2 µg/mL | 11 | 4 µg/mL |  | 8 µg/mL | 16 µg/mL | 8 µg/mL | 8 µg/mL | 4 µg/mL |
| CC(C)(C)c1cc(C(=O)Nc2ccc(C(=O)NCCCN)cc2)cc(C(C)(C)C)c1.Cl | 4 µg/mL |  | 8 µg/mL | 31 µg/mL | 32 µg/mL | 8 µg/mL | 4 µg/mL | 3.9 | 8 µg/mL |  |  |  |  |  |  |
